ChEMBL document CHEMBL1148833, “3-Hydroxychromones as cyclin-dependent kinase inhibitors: synthesis and biological evaluation” (Bioorg Med Chem Lett, 2007)

Tests used:
[1] = biological target: Cyclin-dependent kinase 2 (Homo sapiens, UniProt P24941); assay: Inhibition of CDK2
EJ = assay: Cytotoxicity against EJ cells after 48 hrs; format: functional; conditions: Homo sapiens
Procedure, shortened: (§1)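 Exponentially growing cells exposed to compound at various concentrations for 48 h, then cell numbers measured; concentration giving 50% growth inhibition determined; means of three experiments.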

[2] = biological target: Cyclin-dependent kinase 1 (Homo sapiens, UniProt P06493); assay: Inhibition of CDK1
Cyclin-dependent kinase 1, sequence (P06493 whole entry): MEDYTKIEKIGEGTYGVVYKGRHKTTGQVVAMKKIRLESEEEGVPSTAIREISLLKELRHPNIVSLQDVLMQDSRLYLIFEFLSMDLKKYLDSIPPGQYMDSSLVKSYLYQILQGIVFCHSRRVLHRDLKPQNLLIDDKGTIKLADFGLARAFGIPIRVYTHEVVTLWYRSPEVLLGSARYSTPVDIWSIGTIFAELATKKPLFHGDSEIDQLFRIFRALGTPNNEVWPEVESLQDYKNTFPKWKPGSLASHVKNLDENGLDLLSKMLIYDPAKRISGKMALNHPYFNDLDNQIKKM

HCT-116 = assay: Cytotoxicity against HCT116 cells after 48 hrs; format: functional; conditions: Homo sapiens, HCT-116, 48 h; procedure, shortened: as §1
SW-620 = assay: Cytotoxicity against SW620 cells after 48 hrs; format: functional; conditions: Homo sapiens, SW-620, 48 h; procedure, shortened: as §1
MDA-MB-468 = assay: Cytotoxicity against MDA-MB-468 cells after 48 hrs; format: functional; conditions: Homo sapiens, MDA-MB-468, 48 h; procedure, shortened: as §1

| IC50 [1] | SMILES | GI50 (EJ) | further results |
| --- | --- | --- | --- |
| 4000 nM | O=c1c(O)c(-c2ccc(O)c(O)c2)oc2ccccc12 |  |  |
| > 500000 nM | O=c1cc(-c2ccc(O)c(O)c2)oc2c(O)c(O)ccc12 |  |  |
| > 500000 nM | O=c1cc(-c2ccc(O)c(O)c2)oc2ccccc12 |  |  |
| 1600 nM | CCN(CC)c1cc(C)cc2c(=O)c(O)c(-c3ccc(O)c(O)c3)oc12 |  |  |
| 630 nM | Cc1cc(N)c2oc(-c3ccc(O)c(O)c3)c(O)c(=O)c2c1 |  |  |
| 4000 nM | Cc1cc(N2C(=O)CNC2=O)c2oc(-c3ccc(O)c(O)c3)c(O)c(=O)c2c1 |  |  |
| 56 nM | Cc1cc(N2C(=O)CN(C)C2=O)c2oc(-c3ccc(O)c(O)c3)c(O)c(=O)c2c1 | 1100 nM |  |
|  | Cc1cc(N2CCCS2(=O)=O)c2oc(-c3ccc(O)c(O)c3)c(O)c(=O)c2c1 | 600 nM | IC50 [2]: 130 nM; GI50 (HCT-116): 280 nM; GI50 (SW-620): 900 nM; GI50 (MDA-MB-468): 1000 nM |
| 3000 nM | Cc1cc(N2CCCC2)c2oc(-c3ccc(O)c(O)c3)c(O)c(=O)c2c1 |  |  |
| 2600 nM | Cc1cc(N2CCCCC2)c2oc(-c3ccc(O)c(O)c3)c(O)c(=O)c2c1 |  |  |
| 640 nM | Cc1cc(N2CCN(C)CC2)c2oc(-c3ccc(O)c(O)c3)c(O)c(=O)c2c1 |  |  |
| 1500 nM | Cc1cc(N2C(=O)CCC2=O)c2oc(-c3ccc(O)c(O)c3)c(O)c(=O)c2c1 | 1200 nM |  |
|  | Cc1cc(N2CCCS2(=O)=O)c2oc(-c3ccc(O)cc3)c(O)c(=O)c2c1 | 270 nM | IC50 [2]: 450 nM; GI50 (HCT-116): 340 nM; GI50 (SW-620): 570 nM; GI50 (MDA-MB-468): 620 nM |
| 1600 nM | Cc1cc(N2CCCC2=O)c2oc(-c3ccc(O)c(O)c3)c(O)c(=O)c2c1 |  |  |
| 4400 nM | Cc1cc(N2C(=O)CCCC2=O)c2oc(-c3ccc(O)c(O)c3)c(O)c(=O)c2c1 |  |  |
|  | Cc1cc(N2CCCS2(=O)=O)c2oc(-c3ccc(O)c(C#N)c3)c(O)c(=O)c2c1 |  | IC50 [2]: 160 nM |
| 1700 nM | Cc1cc(N2CCCS2(=O)=O)c2oc(-c3ccc(O)c(C(F)(F)F)c3)c(O)c(=O)c2c1 | 1300 nM | IC50 [2]: 63 nM; GI50 (HCT-116): 910 nM |
| 190 nM | Cc1cc(N2CCCS2(=O)=O)c2oc(-c3ccc(O)c(Cl)c3)c(O)c(=O)c2c1 | 65 nM | IC50 [2]: 33 nM; GI50 (HCT-116): 37 nM; GI50 (SW-620): 64 nM; GI50 (MDA-MB-468): 180 nM |
|  | Cc1cc(N2CCCS2(=O)=O)c2oc(-c3ccc(O)c(Br)c3)c(O)c(=O)c2c1 | 64 nM | IC50 [2]: 19 nM; GI50 (HCT-116): 17 nM; GI50 (SW-620): 52 nM; GI50 (MDA-MB-468): 230 nM |
| 5000 nM | O=c1c(O)c(-c2ccc(O)c(O)c2)oc2cc(O)ccc12 [FISETIN] |  |  |

| SMILES | IC50 [1] | GI50 (EJ) | further results |
| --- | --- | --- | --- |
| O=c1cc(-c2ccc(O)c(O)c2)oc2cc(O)cc(O)c12 [LUTEOLIN] | 20000 nM |  |  |
| O=c1c(O)c(-c2ccc(O)c(O)c2)oc2cc(O)cc(O)c12 [QUERCETIN] | 40000 nM |  |  |
